The text below walks through data of ChEMBL document CHEMBL1821616, “New insights into the structural requirements for pro-apoptotic agents based on 2,4-diaminoquinazoline, 2,4-diaminopyrido[2,3-d]pyrimidine and 2,4-diaminopyrimidine derivatives” (Eur J Med Chem, 2011).

SMILES strings stand for the structures. Activity calls are given as the source filed them. The calls are words filed in the database; no cut-off is given here.

Series [1] has as its system T-24. Description: Cytotoxicity against human T24 cells assessed as cell survival at 100 uM after 72 hrs by neutral red dye assay. In kind it is functional. The following applies: T-24, 72 h, read-out: Survival. In outline:
(§1)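 HT-29 and T-24 cells were grown in McCoy's medium and MDA-MB-231 in Leibovitz, each with 10% FBS plus penicillin/streptomycin, as monolayers at 37 °C in 5% CO2. Compounds in DMSO (≤0.5% v/v final) were applied for 72 h. Survival was read by neutral red uptake against 0.5% DMSO-treated cells, as the mean of triplicates.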

Series [2] in a line: Cytotoxicity against human CRL11233 cells assessed as cell survival at 20 to 100 uM after 72 hrs by neutral red dye assay. The format is cell-based. As to conditions: read-out: Survival. In outline:
(§2)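 The non-tumoral lines were grown with 10% FBS plus penicillin/streptomycin, as monolayers at 37 °C in 5% CO2: CRL-8799 in MEG medium and CRL-11233 in BEGM. Compounds in DMSO (≤0.5% v/v final) were applied for 72 h. Survival was read by neutral red uptake against 0.5% DMSO solvent-treated controls, as the mean of triplicates.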

For series [3], the system named is HT-29. Description: Induction of apoptosis in human HT-29 cells assessed as caspase3 activation at IC50 after 48 hrs by FACS analysis relative to control. The format is functional. In outline:
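Active caspase-3 was detected by flow cytometry with a FITC anti-active-caspase-3 antibody kit, with readings at 14, 24 and 48 h. Treated cells were compared with untreated control cells. Results are scored as (+) for an increase of about 50% and (++) for a larger rise.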

Series [4] has as its system T-24. Description: Cytotoxicity against human T24 cells after 72 hrs by neutral red dye assay. The format is functional, cell-based. As to conditions: T-24, 72 h. The method, boiled down:
(§3)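 Human tumour cells were grown as monolayers with 10% FBS and penicillin/streptomycin at 37 °C in 5% CO2 (HT-29 and T-24 in McCoy's, MDA-MB-231 in Leibovitz). They were exposed to compound in DMSO (≤0.5% v/v final) at screening concentrations of 20 and 100 μM for 72 h and read by neutral red uptake. Survival is relative to cells given DMSO only, in triplicate.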

The test system of series [5] is HT-29. Put plainly: Induction of apoptosis in human HT-29 cells assessed as DNA fragmentation after 48 hrs by ELISA relative to control. In kind it is functional. The method, boiled down: (§4)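 DNA fragmentation was measured with the Cell Death Detection ELISA Plus kit after treatment of cultured tumour cells. The signal is expressed relative to untreated control cultures, which are set to 1.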
On the technique in general: An ELISA detects its analyte on a solid surface through an enzyme-linked reagent.

Series [6] concerns MDA-MB-231. Put plainly: Cytotoxicity against human MDA-MB-231 cells after 72 hrs by neutral red dye assay. In kind it is functional, cell-based. The following applies: MDA-MB-231, 72 h. The method, boiled down:
as §3

The subject of series [7] is T-24. Description: Induction of apoptosis in human T24 cells assessed as DNA fragmentation after 48 hrs by ELISA relative to control. The format is functional. In outline: as §4
Series [8] in a line: Cytotoxicity against human CRL8799 cells assessed as cell survival at 20 to 100 uM after 72 hrs by neutral red dye assay. In kind it is cell-based. As to conditions: read-out: Survival. In outline: as §2
Series [9] deals with HT-29. Description: Cytotoxicity against human HT-29 cells assessed as cell survival at 100 uM after 72 hrs by neutral red dye assay. As to conditions: HT-29, 72 h, read-out: Survival. In kind it is functional. The method, boiled down:
as §1

The test system of series [10] is MDA-MB-231. Put plainly: Induction of apoptosis in human MDA-MB-231 cells assessed as DNA fragmentation after 24 hrs by ELISA relative to control. The format is functional. In outline: as §4
The subject of series [11] is HT-29. Put plainly: Cytotoxicity against human HT-29 cells after 72 hrs by neutral red dye assay. In kind it is functional, cell-based. The following applies: HT-29, 72 h. In outline: as §3
In series [12] the test system is MDA-MB-231. Put plainly: Cytotoxicity against human MDA-MB-231 cells assessed as cell survival at 100 uM after 72 hrs by neutral red dye assay. The following applies: MDA-MB-231, 72 h, read-out: Survival. The format is functional. In outline: as §1

As to `COc1ccc(CNc2nc(NCc3ccc(OC)cc3)c3ccccc3n2)cc1`, the viability at 100 µM in series [1], in series [9] and in series [12] was less than 45% in each case. Also, the viability at 72 h, up to 100 µM in series [2] was determined as 100%; in series [8], 0%. Also, the Activity in series [3] turned out to be 50%. For the same molecule, the IC50 in series [4] is 3.87 µM; in series [6] it was 3.87 µM; in series [11], 2.88 µM. The “fold change (FC)” value in series [5] is on record as 8.5; in series [7] it was 5. Also, in [10], the result was inactive.
On to `CCCCCCNc1nc(SCC)nc2ncccc12`, for which the viability at 100 µM in series [1], in [9] and in series [12] was less than 45% throughout. Moreover, the Activity in series [3] is given as 75%. Besides, the IC50 is 5.9 µM in series [4], 1.4 µM in [6] and 22.5 µM in series [11]. Also, the “fold change (FC)” value in series [5] amounted to 8.1; in [7], 1.5; in [10], 3.3.
As for `COc1ccc(CNc2nc(NCc3ccc(OC)cc3)c3cccnc3n2)cc1`, the viability at 100 µM in [1], in [9] and in [12] was less than 45% in each case. Also, the viability at 72 h, up to 100 µM in series [2] was found to be 100%; in series [8], 85%. Also, in [3], the Activity was found to be 50%. The “fold change (FC)” value in series [5] worked out at 2.7; in [7], 2.3; in series [10], 1.5. In [6], this molecule showed an IC50 of 2.9 µM.
With `CCCCNc1nc(NCCCC)c2ccccc2n1`, the viability at 100 µM in [1], in series [9] and in series [12] was less than 45% throughout. In addition, the results for the viability at 72 h, up to 100 µM in series [2] and in series [8] were 1% and 4%, respectively. Moreover, the 50% inhibitory concentration (IC50) in series [4] came to 19.3 µM; in series [6] it was 1.09 µM; in series [11], 6.96 µM. The “fold change (FC)” value in series [5] is given as 1.5. In addition, the outcome in series [7] and in series [10] was inactive.
Take `c1ccc2c(CCNc3nc(NCCc4c[nH]c5ccccc45)c4cccnc4n3)c[nH]c2c1`: the viability at 100 µM in series [1], in series [9] and in series [12] was less than 45% in each case. In series [3], the Activity came to 75%. The IC50 came out at 7.7 µM in series [4], 5.1 µM in series [6] and 3 µM in [11]. Further, in series [5], the “fold change (FC)” value is reported as 3. In addition, the result in series [7] and in series [10] was inactive. In [8], the viability at 72 h, up to 100 µM came out at 56%.
Take `Brc1ccc(CCNc2nc(NCCc3ccc(Br)cc3)c3cccnc3n2)cc1`: the viability at 100 µM in series [1], in [9] and in [12] was less than 45% throughout. The values for the viability at 72 h, up to 100 µM in series [2] and in series [8] were 100% and 90%, respectively. Moreover, the IC50 in series [4] worked out at 11.5 µM; in series [6], 2.7 µM; in [11] it was 4.1 µM. Further, the “fold change (FC)” value in series [5] was 7.2; in [7] it was 1.5. For the same molecule, the outcome in series [10] was inactive.
With `Clc1ccc(CNc2nc(NCc3ccc(Cl)cc3)c3ccccc3n2)cc1`, the viability at 100 µM in series [1], in series [9] and in series [12] was less than 45% throughout. For the same molecule, the viability at 72 h, up to 100 µM in [2] and in series [8] was 0% in each case. The half-maximal inhibitory concentration (IC50) in [4] was found to be 6.41 µM; in [6], 4.26 µM; in series [11], 5.89 µM. Also, the result in series [5] and in series [10] was inactive. For the same molecule, in series [7], the “fold change (FC)” value worked out at 2.

Broadly, the IC50 is the concentration that gives 50% inhibition. Read a high IC50 as lower potency.
